TAAR1 antag = human TAAR1 antagonists, primary screen, Fluo-8 calcium fluorescence, CHO RD-HGA16 cells; 1.5% of 360,000 active; Trace amine-associated receptor 1 (Homo sapiens), Q96RJ0; antagonist; inhibition, % at 3 µM;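 active = inhibition above a per-plate cutoff, the mean inhibition of test compounds on that plate plus 3 SD, cut at about 49% in these data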;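 note: 0% = DMSO plus EC80 beta-PEA response and 100% = DMSO alone without agonist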
Target sequence (Q96RJ0 whole entry, looked up): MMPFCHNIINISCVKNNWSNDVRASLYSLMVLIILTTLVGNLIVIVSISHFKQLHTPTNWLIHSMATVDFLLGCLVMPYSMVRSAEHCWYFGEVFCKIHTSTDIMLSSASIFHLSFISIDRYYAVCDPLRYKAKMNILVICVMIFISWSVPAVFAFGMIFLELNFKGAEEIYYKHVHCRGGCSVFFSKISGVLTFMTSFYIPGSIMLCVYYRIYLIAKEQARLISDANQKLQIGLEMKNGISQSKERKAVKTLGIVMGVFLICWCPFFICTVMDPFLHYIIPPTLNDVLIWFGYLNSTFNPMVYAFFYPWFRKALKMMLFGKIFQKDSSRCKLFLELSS
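Test system: RD-HGA16 CHO cells with stable hTAAR1 and Gα16 / Probe or stimulus: EC80 β-phenethylamine stimulus / Times: seeding 17-24 h prior, 75-min 37 °C, 30-min RT dye loading / Detection: Fluo-8 calcium-sensitive fluorescence / Read-out basis: % inhibition scaled between DMSO and EC80 PEA controls / Repeats: singlicate, one well per test compound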
TAAR1 ag = human TAAR1 agonists, primary screen, Fluo-8 calcium fluorescence, CHO RD-HGA16 cells. Trace amine-associated receptor 1 (Homo sapiens), Q96RJ0. vehicle wells 0%, saturating PEA agonist 100%. activation, % at 3 µM. 0.99% of 360,000 active. AID 624467, 2012;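 active = activation above the mean activation of all test compounds in the run plus 3 SD, cut at about 38% in these data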
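Assay system: CHO-derived RD-HGA16 cells with stable Gα16 and human TAAR1; timing: 17-24 h seeding, 75 min 37 °C dye, 30 min RT; read-out: % activation from peak over basal fluorescence ratio, DMSO-to-PEA scaled; measured by: kinetic Fluo-8 calcium fluorescence; benchmarks: low control DMSO, high control PEA (EC100); doses: 3 µM single concentration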
V1R ag counter = agonists of human V1a receptor, primary screen, counter-screen for OXTR agonist project, fluorescence, CHO-V1R cells; Fluo-8 calcium fluorescence, agonist mode; 0% DMSO, 100% 3 nM vasopressin; AID 2797, 2010; 0.25% of 320,000 active; activation, % at 3 µM; Vasopressin V1a receptor (Homo sapiens), P37288;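 active = activation above the mean activation of all tested compounds plus 3 SD, per screening run, cut at about 20% in these data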;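 note: signal is peak over basal fluorescence ratio across a 100 second FLIPR read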
Target sequence (P37288 whole entry, looked up): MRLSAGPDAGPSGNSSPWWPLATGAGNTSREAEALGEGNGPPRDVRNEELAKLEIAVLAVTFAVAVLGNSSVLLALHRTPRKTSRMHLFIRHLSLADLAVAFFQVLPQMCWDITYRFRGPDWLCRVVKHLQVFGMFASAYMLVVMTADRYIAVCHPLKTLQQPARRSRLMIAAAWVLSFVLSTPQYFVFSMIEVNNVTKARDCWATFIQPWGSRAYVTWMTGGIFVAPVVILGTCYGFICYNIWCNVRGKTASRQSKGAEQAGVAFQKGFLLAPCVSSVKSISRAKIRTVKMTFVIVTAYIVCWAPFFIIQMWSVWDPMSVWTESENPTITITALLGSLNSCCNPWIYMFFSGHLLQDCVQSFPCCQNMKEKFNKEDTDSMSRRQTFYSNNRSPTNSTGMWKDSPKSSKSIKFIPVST
OXTR potentiate = human OXTR potentiators, primary screen, fluorescence, CHO-OTR cells, Fluo-8 calcium | 0.061% of 320,000 active | Oxytocin receptor (Homo sapiens), P30559 | AID 2445, 2010 | activation, % at 3 µM | Fluo-8 calcium fluorescence, potentiator mode; 0% = oxytocin EC15, 100% = EC100;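 active = activation above that plate's cutoff, the mean activation of tested compounds plus 3 SD, cut at about 6.6% in these data, passing the limit was not always enough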;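 note: 100% uses oxytocin at 75 nM as the full agonist control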
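Assay system: CHO cell line stably expressing human OTR | Also added: Oxytocin at about EC15, sub-maximal agonist stimulus | Times: Compound 6 min at room temperature before oxytocin, 100 s read | Measured by: Fluo-8 intracellular calcium fluorescence, ex 470-495, em 515-575 nm | Controls: EC15 oxytocin alone as 0%, 75 nM oxytocin as 100%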
OXTR ag = human OXTR agonists, primary screen, fluorescence, CHO-OTR cells, Fluo-8 calcium | Oxytocin receptor (Homo sapiens), P30559 | Fluo-8 calcium fluorescence; normalized: DMSO 0%, oxytocin 100% | activation, % at 3 µM | 0.32% of 320,000 active;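 active = activation above the mean of all tested compounds plus 3 SD, cutoff set per screening run, cut at about 20% in these data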;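 note: peak over basal fluorescence ratio from a 100 s FLIPR kinetic read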
V1R ag confirm = V1a receptor agonists, calcium signal, confirmation, Fluo-8 calcium fluorescence, CHO-V1R cells; shares compounds with V1R ag counter; agonist; activation, % at 3 µM; 20% of 180 active;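 active = average activation exceeds primary screen hit cutoff, cut at about 21% in these data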;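 note: peak over basal fluorescence ratio during a 100 s FLIPR read; 0% = DMSO only wells and 100% = 3 nM vasopressin wells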
OXTR ag counter = human OXTR agonists, counter-screen for V1R agonist project, fluorescence, CHO-OTR cells, triplicate; shares compounds with V1R ag counter; Fluo-8 calcium fluorescence; activation, % at 3 µM; 10% of 180 active; AID 434969, 2010;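 active = mean activation over three repeats above the cutoff from the earlier oxytocin receptor agonist screen, cut at about 20% in these data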;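 note: peak over minimum fluorescence ratio within a 100 second FLIPR read; 0% = DMSO only wells and 100% = oxytocin high control wells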
Numbers without * were called inactive; nt = not tested or not shown. This is a sample that favours compounds with a hit; in the whole collection about 2.3% have one here.

SMILES | TAAR1 antag | TAAR1 ag | V1R ag counter | OXTR potentiate | OXTR ag | V1R ag confirm | OXTR ag counter
COc1ccc(CNC(=O)[C@H](C)[C@@H]2C[C@@]2(C)[C@@H](NC(=O)OCc2ccccc2)c2ccccc2)cc1OC | 28.1 | 18.1 | 1.5 | -7.4 | 0.2 | nt | nt
Cc1cn([C@H]2C[C@H](O)[C@@H](/C=C/C(=O)NCc3cccc4ccccc34)O2)c(=O)[nH]c1=O | -4.5 | 3.8 | nt | nt | nt | nt | nt
O=C(N[C@H](C(=O)N1CCC[C@H]1C(=O)NCCc1ccccc1Cl)c1ccccc1)c1ccc(Cl)c(Cl)c1 | 44.0 | 4.3 | nt | nt | nt | nt | nt
NC(Cc1ccc(O)cc1)C(=O)NN=Cc1ccccc1O (stereo not drawn) | -7.3 | 1.5 | nt | nt | nt | nt | nt
C[C@H](CO)N1C[C@H](C)[C@@H](CN(C)Cc2ccc(-c3ccccc3)cc2)Oc2c(NS(=O)(=O)c3cn(C)cn3)cccc2C1=O | 10.2 | 0.5 | 76.6* | -4.2 | 1.0 | -0.6 | 0.6
COCc1[nH]nc2c1C(c1ccc(F)cc1)N(c1ccc(OC)cc1)C2=O (stereo not drawn) | -26.8 | 2.3 | nt | nt | nt | nt | nt
COC(=O)C1=C(C)N(C)C(=NCc2cccc(C(F)(F)F)c2)NC1c1ccc(Cl)cc1 (stereo not drawn) | 47.1 | 21.5 | nt | nt | nt | nt | nt
CCc1ccc(NC(=O)C2CCN(S(=O)(=O)c3ccc4c(c3)NC(=O)C(C)S4)CC2)cc1 (stereo not drawn) | 11.9 | 2.1 | 6.3 | -11.2 | 2.9 | nt | nt
CC(=O)Nc1ccc(N=Cc2c(O)c(C(=O)Nc3ccccc3)cc3ccccc23)cc1 | 21.7 | 31.4 | 38.1* | -14.5 | 12.9 | 192.9* | 168.6*
CCn1cc(C(=O)Nc2ccc(Oc3cccnc3)cc2)c2ccccc21 | 21.6 | 4.6 | nt | nt | nt | nt | nt
Cc1c(NC(=O)CSc2ccccc2C(=O)Nc2cccnc2)c(=O)n(-c2ccccc2)n1C | 2.8 | 15.3 | 31.0* | 1.0 | -0.2 | -0.6 | -0.7
COc1ccc(CNC(=O)c2c(N)[nH]c(C(=O)c3ccccc3)c2-c2ccc3ccccc3c2)cc1OC | 29.9 | 10.3 | nt | nt | nt | nt | nt
C[C@@H]1CN([C@H](C)CO)C(=O)CCCn2nncc2CO[C@H]1CN(C)C(=O)Nc1ccc2c(c1)OCCO2 | -15.6 | 0.3 | nt | nt | nt | nt | nt
Cc1ccc(CNC(=O)C2CCCN(S(=O)(=O)c3cccc4nonc34)C2)cc1 (stereo not drawn) | -7.7 | 1.3 | -0.1 | -7.1 | 0.1 | nt | nt
CC(=O)Nc1cccc(Nc2nc(-c3ccccc3F)nc3ccccc23)c1 | 22.0 | 11.2 | -0.5 | -11.8 | 0.6 | nt | nt
CCCn1c(SCC(=O)Nc2cccc(F)c2)nc(O)cc1=O | 10.7 | 6.9 | 25.5* | -11.6 | 7.7 | -0.1 | -0.2
CCCCCC(O)(c1ccc(OC)cc1)C(CN1CCOCC1)c1ccccc1 (stereo not drawn) | -1.7 | 25.3 | 23.9* | -1.7 | -1.7 | -0.4 | -0.7
O=S1(=O)c2ccc(Br)cc2OC2CCCC[C@@H]2N1Cc1ccccc1 (stereo partly drawn) | 10.0 | 0.2 | nt | nt | nt | nt | nt
CCN(CC)S(=O)(=O)c1ccc(N2CCOCC2)c(NC(=O)c2cc3ccccc3oc2=O)c1 | -1.3 | -0.5 | -0.2 | -11.7 | -0.6 | nt | nt
COc1ccc(NC(=O)CN2C(=O)/C(=C3\SC(=S)N(C4CCS(=O)(=O)C4)C3=O)c3ccccc32)cc1 (stereo not drawn) | -23.6 | 9.1 | 22.3* | -1.4 | -1.9 | -0.2 | -0.4
CCCCCCCCCCCCOC(=O)C[N+](C)(C)C | 48.7* | 37.8* | 25.8* | -6.6 | 4.0 | -0.4 | -0.8
N#C/C(=C(/O)CSc1ccccn1)c1nc2ccccc2s1 | 4.4 | 7.8 | 27.1* | -14.9 | 14.2 | 1.7 | 0.7
CCSc1nnc(N2C(=O)C(O)=C(C(=O)c3ccco3)C2c2cccc(OC)c2)s1 (stereo not drawn) | -28.6 | 0.1 | 31.4* | -5.4 | 5.1 | 2.7 | 2.7
Cc1ccc(-c2ccc(=O)n(Cc3ccc(F)cc3)n2)cc1 | 4.7 | -2.8 | 21.7* | -15.6 | 4.6 | 2.2 | -0.7
O=C(O)c1ccccc1C1=Nc2ccc(O)cc2Oc2cc(O)ccc21 | 18.5 | 31.8 | 23.4* | -6.6 | 17.0 | 26.8* | 19.8*
SMILES | TAAR1 antag | TAAR1 ag | V1R ag counter | OXTR potentiate | OXTR ag | V1R ag confirm | OXTR ag counter
CC1=NN(c2ccc(Cl)cc2)C(=O)C1C(c1cccc(O)c1)c1c(C)[nH]n(-c2ccc(Cl)cc2)c1=O (stereo not drawn) | nt | nt | 20.5* | -9.2 | 13.2 | 2.4 | 0.9
Cc1cccc(NC(=S)NNC(=O)c2ccco2)c1 | 4.5 | 3.4 | 22.8* | -2.9 | 0.6 | 0.3 | 0.4
COc1ccc(N(CC(=O)N2CCN(c3cccc(C)c3)C(C)C2)S(=O)(=O)c2c(C)n[nH]c2C)cc1 (stereo not drawn) | 9.7 | 13.2 | 23.0* | -14.0 | -0.3 | -0.1 | -0.9
COc1ccc(NC(=O)CSc2nc3nc(C)cc(C)c3c(=O)[nH]2)cc1 | -13.1 | 0.7 | 23.4* | 6.2 | -1.3 | 0.2 | -0.9
Cc1[nH]nc(SCC(=O)NCc2ccccc2)c1[N+](=O)[O-] | 1.0 | -2.8 | 0.2 | -6.6 | -2.7 | nt | nt
CC1(CCc2ccc3c(c2)OCO3)NCCc2c1[nH]c1ccccc21 (stereo not drawn) | 9.5 | 49.3* | 30.4* | -16.0 | 15.8 | 10.1 | 22.1*
Cc1cc(-c2cc(NC(=O)Cc3c(C)[nH]c4ccccc34)ccc2Nc2cccnc2)ccc1F | -9.5 | 1.8 | nt | nt | nt | nt | nt
CC(CC(=O)N1CCN(c2cccc(Cl)c2)CC1)S(=O)(=O)c1ccc2c(c1)NC(=O)CO2 (stereo not drawn) | 78.7* | 16.7 | 20.9* | -12.9 | 17.1 | 6.9 | 5.2
Cc1nn(Cc2c(Cl)cccc2Cl)c(C)c1NC(=O)c1cc(C(C)C)on1 | -10.3 | -0.1 | 27.1* | -7.2 | 2.7 | 1.0 | 14.2
CSc1nnc(N2C(=O)C(O)=C(C(=O)c3ccco3)C2c2cccc(Cl)c2)s1 (stereo not drawn) | -2.0 | 0.8 | 45.1* | -5.9 | 10.3 | 19.6 | 15.8
CC(=O)Nc1ccc(N2CCN(c3ccc(C(F)(F)F)cn3)CC2)nc1 | -16.0 | 0.7 | 25.0* | -12.8 | 6.0 | 2.3 | 1.6
CC(=C/c1ccccc1)/C=N/NC(=O)c1ccc2nc[nH]c2c1 | -9.6 | 8.2 | 1.1 | -8.0 | 0.8 | nt | nt
CC(C)c1ccc(N(C(=O)CNC(=O)c2ccco2)C(C(=O)NC2CCCC2)c2cccnc2)cc1 (stereo not drawn) | -7.1 | 4.3 | 0.1 | -0.3 | 1.3 | nt | nt
N#CCCN(CCC#N)C(=O)C1c2ccccc2Oc2ccccc21 | -12.6 | 13.7 | 26.2* | -5.5 | 12.2 | 0.9 | 0.7
COc1ccc(Sc2cccc3c2S(=O)(=O)N([C@H](C)c2ccccc2)C[C@@H](COCc2ccccc2)O3)cc1OC | -20.1 | 2.4 | nt | nt | nt | nt | nt

Screening results from PubChem BioAssay.
